Reduction data for four compounds are collected here from ChEMBL document CHEMBL1144923, “Restricted conformation analogues of an anthelmintic cyclodepsipeptide” (2003).

Each structure is given as a SMILES string.

Holding throughout (type): functional
The test system of assay [1] is Meriones unguiculatus. As to the kind of experiment: Percent reduction of Haemonchus contortus in immunosuppressed jird (Meriones unguiculatus) when CDP administered 0.11 mg/jird orally. The gist of the method:
(§1)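 Jirds were immunosuppressed via medicated food; 5 days later each got ~1000 exsheathed infective H. contortus larvae (pre-incubated 1 h in Earle's balanced salt solution) per os. The strain was maintained in sheep. Jirds were randomized by cage (3/group) on day 10 post-inoculation. Compound was suspended in 17% DMSO/83% carboxymethylcellulose and given orally in 0.2 mL, with vehicle-only controls. Worms were recovered after 5 h incubation at 37 °C, fixed in formaldehyde and counted under a dissecting microscope. Percent clearance = (mean control − mean treated)/mean control × 100.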

Assay [2] relates to Meriones unguiculatus. In words: Percent reduction of Haemonchus contortus in immunosuppressed jird (Meriones unguiculatus) when CDP administered 0.33 mg/jird orally. Summed up: as §1
The test system of assay [3] is Meriones unguiculatus. In words: Percent reduction of Haemonchus contortus in immunosuppressed jird (Meriones unguiculatus) when CDP administered 3 mg/jird orally. Summed up:
as §1

For assay [4], the system named is Meriones unguiculatus. In words: Percent reduction of Haemonchus contortus in immunosuppressed jird (Meriones unguiculatus) when CDP administered 1 mg/jird orally. Summed up:
as §1

Assay [5] concerns Meriones unguiculatus. In words: Percent reduction of Haemonchus contortus in immunosuppressed jird (Meriones unguiculatus) when CDP administered 2.75 mg/jird orally. Summed up: as §1
For assay [6], the system named is Meriones unguiculatus. As to the kind of experiment: Percent reduction of Haemonchus contortus in immunosuppressed jird (Meriones unguiculatus) when CDP administered 5.75 mg/jird orally. The gist of the method:
as §1

For `CC(C)C[C@H]1C(=O)O[C@H](Cc2ccccc2)C(=O)N(C)[C@@H](CC(C)C)C(=O)O[C@H](C)C(=O)N(C)[C@@H](CC(C)C)C(=O)O[C@H](Cc2ccccc2)C(=O)N(C)[C@@H](CC(C)C)C(=O)O[C@H](C)C(=O)N1C`, the Reduction in the assay with Meriones unguiculatus [1] is reported as 100%.
As for `CC(C)C[C@H]1C(=O)O[C@H](Cc2ccccc2)C(=O)N(C)[C@@H](CC(C)C)C(=O)OC2CCCN(C2=O)[C@@H](CC(C)C)C(=O)O[C@H](Cc2ccccc2)C(=O)N(C)[C@@H](CC(C)C)C(=O)O[C@H](C)C(=O)N1C` (stereo partly specified), the Reduction with Meriones unguiculatus [2] was 75%; in the assay on Meriones unguiculatus [3], 99%; in the assay with Meriones unguiculatus [4] it was 89%; in the assay on Meriones unguiculatus [1], 36%.
In the case of `CC(C)C[C@H]1C(=O)O[C@H](Cc2ccccc2)C(=O)N(C)[C@@H](CC(C)C)C(=O)O[C@@H]2CCN(C2=O)[C@@H](CC(C)C)C(=O)O[C@H](Cc2ccccc2)C(=O)N(C)[C@@H](CC(C)C)C(=O)O[C@H](C)C(=O)N1C`, the values for the Reduction in the assay on Meriones unguiculatus [5] and in the assay with Meriones unguiculatus [6] were 69% and 89%, respectively.
Turning to `CC(C)C[C@H]1C(=O)O[C@H](Cc2ccccc2)C(=O)N(C)[C@@H](CC(C)C)C(=O)OC2CCCCN(C2=O)[C@@H](CC(C)C)C(=O)O[C@H](Cc2ccccc2)C(=O)N(C)[C@@H](CC(C)C)C(=O)O[C@H](C)C(=O)N1C` (stereo partly specified), the Reduction in the assay with Meriones unguiculatus [2] is on record as 99%; with Meriones unguiculatus [3], 100%; in the assay on Meriones unguiculatus [4], 100%; with Meriones unguiculatus [1] it was 91%.
